Test results as given in ChEMBL document CHEMBL4229458, “Lipid accumulation inhibitory activities of novel isoxazole-based chenodeoxycholic acids: Design, synthesis and preliminary mechanism study” (Bioorg Med Chem Lett, 2018).
The source made the active and inactive calls. The calls are words filed in the database; no cut-off is given here.

Tests used:
[1] = test system: 3T3-L1; assay: Cytotoxicity against mouse 3T3L1 cells assessed as decrease in cell viability at 40 uM after 48 hrs by MTT assay; type: cell-based; conditions: 3t3-l1, 48 h
In short: (§1)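 3T3-L1 preadipocytes given 5, 10, 20 and 40 μM for 48 h, with 1% DMSO as control. Viability measured by MTT. Mean ± SD of two independent experiments.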

[2] = test system: 3T3-L1; assay: Inhibition of lipid accumulation in mouse 3T3L1 cells at 10 uM by oil red o staining-based assay; type: functional
In short: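 3T3-L1 preadipocytes differentiated for 6 days into mature adipocytes, then treated at 10 μM. Intracellular lipid stained with Oil Red O and quantified relative to vehicle. Mean ± SD of two independent experiments.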

[3] = test system: 3T3-L1; assay: Cytotoxicity against mouse 3T3L1 cells assessed as decrease in cell viability at 10 uM after 48 hrs by MTT assay; type: cell-based; conditions: 3t3-l1, 48 h; in short: as §1
[4] = test system: HepG2; assay: Cytotoxicity against human HepG2 cells assessed as decrease in cell viability at 5 to 80 uM after 48 hrs by MTT assay; type: cell-based; conditions: hepg2, 48 h
In short: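 HepG2 cells exposed to 5, 10, 20, 40 and 80 μM for 48 h. Viability read by MTT.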

[5] = target: T1, Bile acid receptor (Homo sapiens) (UniProt Q96RI1); assay: Activation of FXR in human HepG2 cells assessed as upregulation of SHP mRNA expression at 10 uM by RT-PCR method; type: cell-based
T1 sequence (whole entry): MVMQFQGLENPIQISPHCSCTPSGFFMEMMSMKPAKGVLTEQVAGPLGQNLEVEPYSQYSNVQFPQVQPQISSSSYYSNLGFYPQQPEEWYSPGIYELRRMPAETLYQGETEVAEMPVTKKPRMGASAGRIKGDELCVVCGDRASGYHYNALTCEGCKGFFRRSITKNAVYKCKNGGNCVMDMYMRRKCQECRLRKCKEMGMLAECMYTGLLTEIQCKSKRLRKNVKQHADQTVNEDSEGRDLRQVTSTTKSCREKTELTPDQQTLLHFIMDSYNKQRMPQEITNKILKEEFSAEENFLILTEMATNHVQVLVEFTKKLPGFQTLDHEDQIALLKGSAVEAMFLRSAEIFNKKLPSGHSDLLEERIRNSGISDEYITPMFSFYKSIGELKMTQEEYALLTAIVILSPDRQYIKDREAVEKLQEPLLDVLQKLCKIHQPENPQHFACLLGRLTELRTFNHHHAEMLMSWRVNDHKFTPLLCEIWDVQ
In short: (§2)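 HepG2 cells treated at 10 μM. mRNA of FXR, SHP and SREBP-1c quantified by real-time PCR against vehicle (0.1% DMSO). Mean ± SEM, n = 3.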

[6] = target: T1, Bile acid receptor (Homo sapiens); assay: Activation of FXR in human HepG2 cells assessed as downregulation of SREBP-1c mRNA expression at 10 uM by RT-PCR method; type: cell-based; in short: as §2
[7] = target: T1, Bile acid receptor (Homo sapiens); assay: Activation of FXR in human HepG2 cells assessed as upregulation of FXR mRNA expression at 10 uM by RT-PCR method; type: cell-based; in short: as §2

Compound | Activity [1] | inhibition [2] | Activity [3] | Activity [4] | Activity [5] | Activity [6] | Activity [7] | inhibition at 10 µM [2]
Cc1noc(C)c1C(=O)N[C@H]1CC[C@@]2(C)[C@@H](C1)C[C@@H](O)[C@@H]1[C@@H]2CC[C@]2(C)[C@@H]([C@H](C)CCC(=O)O)CC[C@@H]12 | Non-Toxic | Active | Non-Toxic | – | – | – | – | –
Cc1noc(C)c1C(=O)N[C@H]1CC[C@@]2(C)[C@@H](C1)C[C@@H](O)[C@@H]1[C@@H]2CC[C@]2(C)[C@@H]([C@H](C)CCC(N)=O)CC[C@@H]12 | Non-Toxic | Active | Non-Toxic | – | – | – | – | –
COC(=O)CC[C@@H](C)[C@H]1CC[C@H]2[C@@H]3[C@H](O)C[C@@H]4C[C@@H](NC(=O)c5c(C)noc5C)CC[C@]4(C)[C@H]3CC[C@]12C | Non-Toxic | Active | Non-Toxic | – | – | – | – | –
CNC(=O)CC[C@@H](C)[C@H]1CC[C@H]2[C@@H]3[C@H](O)C[C@@H]4C[C@@H](NC(=O)c5c(C)noc5C)CC[C@]4(C)[C@H]3CC[C@]12C | Non-Toxic | – | Non-Toxic | Non-Toxic | Active | Active | Active | 30.5%
CC(=O)Nc1ccc(NC(=O)CC[C@@H](C)[C@H]2CC[C@H]3[C@@H]4[C@H](O)C[C@@H]5C[C@@H](NC(=O)c6c(C)noc6C)CC[C@]5(C)[C@H]4CC[C@]23C)cc1 | Toxic | Active | Non-Toxic | – | – | – | – | –
Cc1noc(C)c1C(=O)N[C@H]1CC[C@@]2(C)[C@@H](C1)C[C@@H](O)[C@@H]1[C@@H]2CC[C@]2(C)[C@@H]([C@H](C)CCC(=O)NCC(=O)O)CC[C@@H]12 | Non-Toxic | Active | Non-Toxic | – | – | – | – | –
CC(C)c1onc(-c2c(Cl)cccc2Cl)c1COc1ccc(/C=C/c2cccc(C(=O)O)c2)c(Cl)c1 | – | – | – | Non-Toxic | Active | Active | Active | –
C[C@H](CCC(=O)O)[C@H]1CC[C@H]2[C@@H]3[C@H](O)C[C@@H]4C[C@H](O)CC[C@]4(C)[C@H]3CC[C@]12C | – | Active | – | – | – | – | – | –
Cc1noc(C)c1C(=O)N[C@H]1CC[C@@]2(C)[C@@H](C1)C[C@@H](O)[C@@H]1[C@@H]2CC[C@]2(C)[C@@H]([C@H](C)CCC(=O)Nc3ccc(F)cc3)CC[C@@H]12 | Non-Toxic | Active | Non-Toxic | – | – | – | – | –
Cc1noc(C)c1C(=O)N[C@H]1CC[C@@]2(C)[C@@H](C1)C[C@@H](O)[C@@H]1[C@@H]2CC[C@]2(C)[C@@H]([C@H](C)CCC(=O)Nc3ccc(Cl)cc3)CC[C@@H]12 | Non-Toxic | Active | Non-Toxic | – | – | – | – | –
CCNC(=O)CC[C@@H](C)[C@H]1CC[C@H]2[C@@H]3[C@H](O)C[C@@H]4C[C@@H](NC(=O)c5c(C)noc5C)CC[C@]4(C)[C@H]3CC[C@]12C | Non-Toxic | Active | Non-Toxic | – | – | – | – | –
Cc1noc(C)c1C(=O)N[C@H]1CC[C@@]2(C)[C@@H](C1)C[C@@H](O)[C@@H]1[C@@H]2CC[C@]2(C)[C@@H]([C@H](C)CCC(=O)Nc3cccc(Cl)c3)CC[C@@H]12 | Non-Toxic | Active | Non-Toxic | – | – | – | – | –
